Source: PubChem (several laboratories)
KCNK3 block – human KCNK3 channel inhibitors, primary screen, CHO cells, FluxOR thallium flux, B-score. AID 602410, 2012. FluxOR fluorescence; hits give low values. actives 0.84% (n = 340,000). Potassium channel subfamily K member 3 (Homo sapiens), O14649. B-score at 10 µM;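 active = B-score under library mean minus 4 SD, starting fluorescence ratio at most library mean plus 5 SD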;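 note: more negative B-score means stronger inhibition of thallium flux through KCNK3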
KCNQ1 pot – potentiators or activators of KCNQ1 channel, primary screen, cell-based, thallium flux, high-throughput | actives 0.35% (n = 310,000) | Potassium voltage-gated channel subfamily KQT member 1 (Homo sapiens), P51787 | B-score at 10 µM | CHO-K1 KCNQ1, thallium flux FluxOR fluorescence; hits give high values | AID 2648, 2010;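 active = fluorescence ratio B-score, a plate-corrected score, at least three library SD, with initial intensity B-score within 5 SD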
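Assay system: CHO-K1 cells stably expressing KCNQ1; Medium: assay buffer with matched DMSO; Also added: K+/Tl+ depolarizing stimulus; Dosing: single dose; Timing: dye 90 min, compound 20 min, room temperature; Measured by: kinetic FluxOR thallium fluorescence, 10-s 1-Hz baseline, 110-s post-stimulus read; Read-out: peak-minus-minimum fluorescence over initial fluorescence, negative-control normalized, B-scored.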
KCNK9 block – KCNK9 potassium channel inhibitors, primary screen, HEK293 cells, thallium flux; B-score at 10 µM; Potassium channel subfamily K member 9 (Homo sapiens), Q9NPC2; actives 1.2% (n = 310,000); FluxOR thallium flux fluorescence; hits give low values;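 active = ratio B-score over 3 SD below the library mean, with starting fluorescence within 5 SD of its mean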;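 note: negative B-score means less thallium flux so channel inhibition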
KCNQ1 inh – inhibitors of human KCNQ1 channel, primary screen, cell-based, thallium flux, high-throughput; B-score at 10 µM; Potassium voltage-gated channel subfamily KQT member 1 (Homo sapiens), P51787; AID 2642, 2010; CHO-K1 KCNQ1, FluxOR thallium flux fluorescence; hits give high values; actives 1.3% (n = 310,000);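 active = compounds whose thallium flux B-score, printed positive for inhibition, exceeds three library SD while starting fluorescence stays within three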;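 note: channel opened by potassium depolarization with thallium stimulus after 20 min compound exposure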
KCC2 mod – KCC2 cotransporter modulators, thallium flux, primary screen, cell-based, HEK293 KCC2, FluoZin-2 fluorescence, MLSMR. Solute carrier family 12 member 5 (Homo sapiens), Q9H2X9. KCC2 cells, thallium flux FluoZin-2 fluorescence. B-score of Tl+ flux slope (higher = more flux/activation; lower = inhibition) at 10 µM. actives 2.2% (n = 190,000). AID 1456, 2008;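 active = thallium flux slope and its plate-corrected score both differing from the plate sample mean at a set confidence after two filtering rounds, in either direction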;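 note: slope of fluorescence scaled to starting intensity during 10 to 20 s after thallium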
hERG rescue – hERG rescue from dofetilide block, primary screen, cell-based, CHO-hERG, FluxOR thallium flux, dofetilide IC70; AID 1511, 2009; dofetilide IC70 present; activation (rescue from dofetilide block), less the hit threshold, % at 10 µM; actives 0.51% (n = 310,000);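 active = activation above the mean of controls blocked by dofetilide plus 5 SD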;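 note: thallium influx through hERG after potassium depolarization seen as dye fluorescence rise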
Target sequence (Q12809 whole entry, looked up): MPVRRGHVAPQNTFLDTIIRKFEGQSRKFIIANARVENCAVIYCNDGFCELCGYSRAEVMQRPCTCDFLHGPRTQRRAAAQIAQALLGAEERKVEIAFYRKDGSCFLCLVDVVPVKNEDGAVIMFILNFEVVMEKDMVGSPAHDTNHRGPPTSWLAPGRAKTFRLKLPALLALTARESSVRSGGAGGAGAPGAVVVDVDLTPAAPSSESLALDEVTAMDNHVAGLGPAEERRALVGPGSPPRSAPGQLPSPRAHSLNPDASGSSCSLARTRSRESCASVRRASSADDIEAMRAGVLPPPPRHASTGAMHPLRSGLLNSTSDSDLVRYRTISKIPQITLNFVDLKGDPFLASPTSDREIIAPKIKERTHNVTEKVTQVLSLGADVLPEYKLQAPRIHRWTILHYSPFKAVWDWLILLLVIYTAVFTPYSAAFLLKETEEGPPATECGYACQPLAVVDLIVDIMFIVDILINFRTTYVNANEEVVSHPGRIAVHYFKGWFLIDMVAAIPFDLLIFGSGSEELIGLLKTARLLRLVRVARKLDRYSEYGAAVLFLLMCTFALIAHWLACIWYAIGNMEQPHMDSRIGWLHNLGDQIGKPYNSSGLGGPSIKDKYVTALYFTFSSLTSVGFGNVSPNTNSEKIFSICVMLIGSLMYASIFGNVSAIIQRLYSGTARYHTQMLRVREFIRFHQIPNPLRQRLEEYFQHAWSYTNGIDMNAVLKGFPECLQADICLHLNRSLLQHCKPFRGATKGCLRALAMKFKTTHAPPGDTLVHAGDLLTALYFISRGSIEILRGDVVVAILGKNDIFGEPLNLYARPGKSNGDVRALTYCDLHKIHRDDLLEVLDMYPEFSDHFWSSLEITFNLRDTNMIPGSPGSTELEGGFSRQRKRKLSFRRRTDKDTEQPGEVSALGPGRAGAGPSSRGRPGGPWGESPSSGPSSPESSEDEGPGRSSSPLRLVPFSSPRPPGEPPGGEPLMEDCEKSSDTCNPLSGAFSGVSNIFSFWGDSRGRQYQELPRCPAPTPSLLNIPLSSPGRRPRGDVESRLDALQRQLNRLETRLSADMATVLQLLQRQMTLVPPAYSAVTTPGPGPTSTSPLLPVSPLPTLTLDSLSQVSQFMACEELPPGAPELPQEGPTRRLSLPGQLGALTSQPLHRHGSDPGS
KCNQ1 block val – KCNQ1 potassium channel inhibitors, confirmation, cell-based, Tl flux, duplicate. shares compounds with KCNQ1 inh. inhibition, % at 10 µM. AID 588353, 2011. KCNQ1 cell line, FluxOR thallium flux fluorescence. actives 93% (n = 1,600);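 active = primary screen active, with duplicate mean exceeding buffer control mean plus 3 SD of buffer wells, cut at about 28% in these data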
CHO Tl flux – thallium flux effects in parental CHO cells, counter-screen for KCNQ1 inhibitor project, cell-based, Tl flux; shares compounds with KCNQ1 inh; parental CHO-K1, FluxOR thallium flux fluorescence ratio; hits give low values; zero means no signal rise above baseline; fluorescence ratio (Tl flux) at 10 µM; actives 21% (n = 1,600);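 active = mean of duplicate thallium-flux fluorescence ratios in parental host cells more than 5 SD below the buffer control mean, cut at about 0.38 in these data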;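 note: ratio is peak minus minimum fluorescence divided by baseline fluorescence; actives read low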
KCNQ1 ephys val – KCNQ1 channel inhibitors, confirmation, orthogonal assay, cell-based, automated electrophysiology | calls only at 10 µM | KCNQ1-CHO cells, automated patch clamp current | actives 20% (n = 490) | shares compounds with KCNQ1 inh;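 active = KCNQ1 current drop exceeding 3 SD of negative control wells, seen in both duplicate runs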;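 note: steady state current during a 2 s step from -80 to +40 mV; negative values mean current inhibition and positive values mean potentiation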
KCNQ2 spec – KCNQ2 channel inhibition, selectivity assay for KCNQ1 inhibitor project, cell-based | shares compounds with KCNQ1 inh | KCNQ2 cells, FluxOR thallium flux fluorescence | inhibition, % at 10 µM | actives 71% (n = 1,600) | AID 651746, 2012;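 active = mean percent inhibition of the KCNQ2 thallium signal more than 5 SD above the buffer-only control wells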;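 note: KCNQ2 expressed in CHO cells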
KCNQ1-KCNE1 inh – KCNQ1/KCNE1 channel inhibition, selectivity assay for KCNQ1 inhibitor project, CHO-K1 cells, thallium flux, FluxOR | AID 652147, 2013 | inhibition, % at 10 µM | FluxOR thallium flux fluorescence | shares compounds with KCNQ1 inh | actives 77% (n = 1,600);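 active = mean percent inhibition of duplicate wells above the buffer-only control mean plus 3 SD of those controls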
A number is an active result; i = inactive; nt = no result given; + = active, no number. Rows were chosen to be rich in hits. Some 4.1% of all compounds tested hit in one or more screens of this group.

SMILES	KCNK3 block	KCNQ1 pot	KCNK9 block	KCNQ1 inh	KCC2 mod	hERG rescue	KCNQ1 block val	CHO Tl flux	KCNQ2 spec	KCNQ1-KCNE1 inh	others
S=C(NCCCc1ccccc1)Nc1ccccc1Cl	i	i	i	7	i	i	100	i	61%	38%	KCNQ1 ephys val=i
O=C(/C=C1\NC2(CCCC2)Cc2ccccc21)C(=O)N/N=C/c1ccccc1O	i	i	i	i	i	i	nt	nt	nt	nt
CCc1ccc(NC(=O)NCc2ccccn2)cc1	i	i	i	i	nt	i	nt	nt	nt	nt
N#Cc1c(C(F)(F)F)cc(-c2ccc(F)cc2)[nH]c1=O	i	i	i	11	i	i	40	i	i	i
CCOc1cc2c3c(c1)C1(Nc4ccccc4S1)C(=O)N3C(C)(C)CC2C (stereo not drawn)	i	i	i	8	i	i	95.5	i	i	77.0%	KCNQ1 ephys val=i
CCOC(=O)C1=C(C)N(c2ccccc2)C(=O)/C1=C\c1ccco1	i	i	i	i	i	i	nt	nt	nt	nt
COc1ccc(-c2nc(CN3CCN(C(=O)c4ccco4)CC3)c(C)o2)c(OC)c1C	i	i	i	i	nt	i	nt	nt	nt	nt
CCn1c(=NC(=O)C2COc3ccccc3O2)sc2c(C)ccc(OC)c21 (stereo not drawn)	i	i	-8	7	i	i	85	i	110%	121%
COc1ccc(S(=O)(=O)Nc2cc3[nH]c(=O)oc3cc2C)cc1	i	i	i	i	nt	i	nt	nt	nt	nt
O=C(c1cc(COc2ccc3ncccc3c2)on1)N1CCCCCC1	i	i	i	7	i	i	114	i	101%	i	KCNQ1 ephys val=i
O=C(Nc1cccc(Cl)c1)Nc1ccc2nccnc2c1	i	i	i	7	nt	i	98.5	i	92.0%	100.5%	KCNQ1 ephys val=i
O=S(=O)(c1ccc(S(=O)(=O)N(Cc2ccc(F)cc2)C2CCCC2)cc1)N1CCCC1	i	i	i	6	i	i	57	i	i	94%
CN(CCCC(=O)Nc1ccccc1F)S(=O)(=O)c1ccc(F)cc1	i	i	i	i	nt	i	nt	nt	nt	nt
O=S(=O)(Oc1ccc(C(=S)N2CCOCC2)cc1)c1ccc(Cl)cc1	i	i	i	8	nt	i	85	i	i	65%
COc1ccc(-c2nc(CS(=O)CC(=O)NCCC3=CCCCC3)c(C)o2)cc1 (stereo not drawn)	i	i	i	i	nt	i	nt	nt	nt	nt
O=C(c1cc(-c2ccccc2)nn1-c1ccccc1)N1CCN(S(=O)(=O)c2ccc(F)cc2)CC1	i	i	i	6	nt	i	57.0	i	81.3%	37.0%
O=C(Nc1ccncc1)Nc1cccc(F)c1	i	i	i	8	nt	i	48.5	i	i	42.0%
Cc1cccc(C)c1-n1nnnc1C1(Nc2ccccc2)CCCCC1	i	i	-7.7	7	i	i	109	0.36	109%	130%
CCn1nc(NC(=O)c2ccccc2)c2cc3cccc(C)c3nc21	i	i	i	6	i	i	152	i	i	142%	KCNQ1 ephys val=i
CCOC(=O)C1=C(C)N(C)C(C)=C(C(=O)OCC)C1c1ccc(C(=O)OC)cc1	i	i	i	6	i	i	106	0.3	115%	151%
COc1ccc(Nc2nc(-c3cccs3)nc3ccccc23)c(OC)c1	i	i	i	8	i	i	132	0.33	131%	+
CC(=O)Oc1ccc2ccc(=O)oc2c1	i	i	i	i	i	i	nt	nt	nt	nt
NC(=NC(=O)c1ccc(OC(F)(F)F)cc1)c1ccc(C(F)(F)F)cn1	i	i	i	i	i	i	nt	nt	nt	nt
Cc1cc(S(=O)(=O)Nc2c(C)ccc3nsnc23)ccc1F	i	i	i	i	i	i	nt	nt	nt	nt
Cc1ccc(Cn2c(=N)n(CC(O)COc3ccccc3)c3ccccc32)cc1 (stereo not drawn)	i	i	-7.6	6	i	i	130	i	68%	i	KCNQ1 ephys val=i
SMILES	KCNK3 block	KCNQ1 pot	KCNK9 block	KCNQ1 inh	KCC2 mod	hERG rescue	KCNQ1 block val	CHO Tl flux	KCNQ2 spec	KCNQ1-KCNE1 inh	others
Cc1cc(C(=O)COc2ccc(Cl)cc2Br)c(C)n1C	i	i	i	i	i	i	nt	nt	nt	nt
Cc1nc2c(-c3ccccc3)c(C)nn2c(N)c1-c1ccccc1	i	i	i	7	i	i	+	i	i	i	KCNQ1 ephys val=i
Cn1cccc1C(=O)OCc1cc(Cl)cc2c1OCOC2	i	i	i	i	i	i	nt	nt	nt	nt
Fc1ccc(NC(=S)Nc2cccc(Cl)c2)cc1	i	i	i	6	i	i	47.5	i	i	36.0%
c1csc(C2Nc3ccccc3-c3nc4ccccc4n32)c1 (stereo not drawn)	i	i	i	i	i	i	nt	nt	nt	nt
O=C(Nc1ccccc1)Nc1cccc(Cl)c1	i	i	i	13	nt	i	86.0	i	72.3%	i
CCCc1ccc(-c2cc(C(=O)N3CCN(c4ccccn4)CC3)c3ccccc3n2)cc1	i	i	i	9	nt	i	89	i	114%	104%	KCNQ1 ephys val=i
CCCC[C@@H]1C[C@H]1[C@@H](NC(=O)c1ccco1)c1ccc(Cl)cc1	i	i	i	i	i	i	nt	nt	nt	nt
